# Screens: PubChem BioAssay, several laboratories
# Shown are actives, neighbours in structure and some others; about 2.3% of the full set was active somewhere.
# CHT PAM = allosteric activators of human choline transporter CHT | 310,000 tested, 0.49% active | AID 488977 | B-score at 10 µM | CHT-expressing cells, membrane potential dye, choline EC20; hits give high values; LV-AA mutant CHT in HEK293 cells;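 active means initial fluorescence not abnormally high and integrated response B-score, plate-corrected, over 3 SD above library mean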
# GalR3 antagonist = blocks the human galanin receptor 3 | O60755 | HEK293 GalR3-CNG cAMP membrane potential fluorescence; galR3 body fused to GalR1 C-terminus | inhibition, % at 3 µM | 360,000 tested, 0.44% active;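 active means inhibition above the screen-wide average plus 3 SD, cut at about 13% in these data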;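 further: forskolin and galanin both at EC90 stimulate the cells; cAMP rise reported by CNG channel membrane potential dye signal; 0% = forskolin plus galanin with DMSO and 100% = forskolin alone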
# Target sequence (O60755 1-299 limits assumed): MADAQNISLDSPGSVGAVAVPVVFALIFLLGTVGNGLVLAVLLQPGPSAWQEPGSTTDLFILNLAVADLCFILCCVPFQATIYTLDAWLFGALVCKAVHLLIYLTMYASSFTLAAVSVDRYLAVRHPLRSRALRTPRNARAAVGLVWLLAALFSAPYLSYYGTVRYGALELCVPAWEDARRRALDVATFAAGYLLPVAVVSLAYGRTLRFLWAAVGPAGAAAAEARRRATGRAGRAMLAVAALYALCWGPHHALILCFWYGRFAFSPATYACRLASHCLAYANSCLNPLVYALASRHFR
# NR2F2 inh = blocks human COUP-TFII nuclear receptor; HEK293T NGFI-A luciferase reporter, luminescence; inhibition, % at 8.6 µM; P24468; 370,000 tested, 0.7% active;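 active means inhibition above a per-plate cutoff, mean inhibition of test wells between control levels plus 3 SD, cut at about 38% in these data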;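 further: cells cotransfected with COUP-TFII expression vector driving the NGFI-A reporter; 0% = median of COUP-TF2 test wells and 100% = reporter-only cells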
# NR2E3 ag-1 = activates human photoreceptor nuclear receptor NR2E3 | 320,000 tested, 0.12% active | inhibition of corepressor binding, % at 4.78 µM | GST-NR2E3/biotin-RetCOR TR-FRET, 1536-well | Q9Y5X4;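 active means percent inhibition above the cutoff of mean plus 3 SD of all tested compounds, set per screening campaign, cut at about 20% in these data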;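 further: 0% = DMSO wells and 100% = biotin wells as full block of FRET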
# Target sequence (Q9Y5X4 whole entry, looked up): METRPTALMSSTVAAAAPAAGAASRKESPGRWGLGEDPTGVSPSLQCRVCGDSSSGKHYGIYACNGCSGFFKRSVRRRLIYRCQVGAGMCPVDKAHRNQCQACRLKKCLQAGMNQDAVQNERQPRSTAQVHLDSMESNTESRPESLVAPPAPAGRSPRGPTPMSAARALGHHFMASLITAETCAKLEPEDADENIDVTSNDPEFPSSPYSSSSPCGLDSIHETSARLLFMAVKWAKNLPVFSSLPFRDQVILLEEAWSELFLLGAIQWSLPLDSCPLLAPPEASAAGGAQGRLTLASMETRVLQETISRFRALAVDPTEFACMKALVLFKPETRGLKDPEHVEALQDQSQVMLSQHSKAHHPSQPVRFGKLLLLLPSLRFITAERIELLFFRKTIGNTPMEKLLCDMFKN
#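 Material: NR2E3–RetCOR corepressor complex | Quantity: 1.35 nM GST-tagged NR2E3 final | Schedule: 5 h at 4 °C | Replication: Singlicate compound wells | Reagent: RetCOR corepressor, biotinylated, 7 nM | Controls: Biotin wells as high control, 0.6% DMSO wells as low control | Signal: TR-FRET, Eu(K)-anti-GST donor, streptavidin-D2 acceptor, ex 340, em 617/671 nm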
# CHT inh = inhibitors of human choline transporter CHT; Q9GZV3; CHT-expressing cells, membrane potential dye, choline response; hits give low values; B-score at 10 µM; 310,000 tested, 0.86% active; AID 488975;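 active means B-score over 3 SD under the library average, and starting fluorescence ratio not unusually high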;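 further: choline stimulus applied at its EC90 after an EC20 pre-addition; B-score computed on integrated fluorescence ratio after choline addition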
# NR2E3 ag-2 = agonists of human NR2E3 nuclear receptor | Q9Y5X4 | 360,000 tested, 0.35% active | CHO-S Gal4-NCOR/VP16-NR2E3 two-hybrid, luciferase | inhibition of corepressor binding, % at 3.98 µM | AID 602229;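 active means inhibition above the mean of all tested compounds plus 3 SD, cut at about 70% in these data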;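 further: 0% = DMSO with NR2E3 transfected cells and 100% = cells lacking NR2E3 construct; higher means lower luciferase signal from less NR2E3 corepressor binding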
# NR2E3 ag confirm-1 = NR2E3 (human) agonism, confirmation; shares compounds with NR2E3 ag-1; cell-free NR2E3 corepressor release, TR-FRET, 5 h; activation (reported as inhibition), % at 3.98 µM; 360 tested, 39% active; in the data active means activation above about 20%
# PPARg-NCOR2 ag = counter-screen for NR2E3 agonists: human PPARgamma-NCOR2 interaction agonists; shares compounds with NR2E3 ag-1; TR-FRET PPARg-NCOR2 coregulator interaction, biochemical; inhibition, % at 3.98 µM; 360 tested, 45% active; AID 504787; in the data active means inhibition above about 20%;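 further: 0% = DMSO vehicle and 100% = wells without protein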
# CHT block conf = confirmation of human choline transporter CHT inhibitors; shares compounds with CHT inh; CHT-expressing cells, choline membrane potential dye; LV-to-AA substituted CHT, HEK293 cells; CHT activity remaining % of control (hits give low values), % at 10 µM; 2,400 tested, 70% active;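 active means choline transporter activity left, mean of duplicates at 10 µM, below buffer-only control mean minus 3 SD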;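 further: depolarization triggered by choline at its EC90 following an EC20 pre-addition; 0% = hemicholinium-3 full block and 100% = buffer-only control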
# HEK293 MPD ctr = counter-screen for CHT inhibitors: effect in parental HEK293 cells | shares compounds with CHT inh | membrane potential dye, choline response; active = decrease or increase beyond buffer ±3SD | membrane potential ratio readout (active if shifted either direction beyond buffer ±3SD; no single direction) at 10 µM | 2,400 tested, 4% active;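 further: parental cells lack the transporter so any hit is non-specific; ratio is peak minus trough fluorescence over baseline after EC90 choline challenge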
# NR2E3 ag confirm-2 = NR2E3 agonism confirmed in two-hybrid assay; shares compounds with NR2E3 ag-2; inhibition, % at 3.98 µM; CHO-S mammalian two-hybrid NR2E3-NCOR, luciferase luminescence; 2,300 tested, 51% active;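 active means average inhibition above a cutoff equal to the mean inhibition of all tested compounds plus one SD, cut at about 70% in these data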;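 further: 0% = DMSO in NR2E3 cells and 100% = DMSO in cells lacking NR2E3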
# VP16 counter = reduces GAL4-VP16 reporter signal in NR2E3 counterscreen; shares compounds with NR2E3 ag-2; CHO-S GAL4-VP16 luciferase reporter, luminescence; inhibition, % at 3.98 µM; 2,300 tested, 29% active;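 active means mean inhibition above a cutoff equal to the average over all tested compounds plus one standard deviation, cut at about 70% in these data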;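 further: luciferase from a UAS reporter driven by GAL4-VP16 transactivation; 0% = DMSO with VP16-transfected cells and 100% = DMSO with cells lacking VP16; higher means less reporter light so more repression of VP16 activity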
# * hit, by the source's call; i = inactive; nt = no result shown.
SMILES,CHT PAM,GalR3 antagonist,NR2F2 inh,NR2E3 ag-1,CHT inh,NR2E3 ag-2,others
O=c1[nH]c2ccccc2n1C1CCN(C(CCc2ccccc2)c2nnnn2C2CCCC2)CC1 (configuration not stated),nt,-7,3,nt,nt,20,
CC/C(=C\C=C\[C@@H]1C=C[C@@H]2CCC[C@H]2[C@@H]1C(=O)c1ccc[nH]1)[C@@H]1O[C@@H]([C@@H](C)C(=O)O)CC[C@@H]1C,i,nt,nt,-1,-5.5*,nt,
CCOC(=O)[C@]12Cc3cc(OC)ccc3[C@H]1N(C1CCCCC1)C(=O)c1ccccc12,nt,-6,18,nt,nt,31,
Cc1ccccc1-n1c(O)c(/C=C2/C(c3ccccc3)=Nc3ccccc32)c(=O)[nH]c1=O,i,-2,-8,0,-5.2*,-75,CHT block conf=53%*;HEK293 MPD ctr=i
COc1cc2c(c(OC)c1OC)-c1ccc(O)cc1[C@@H](NC(C)=O)CC2,8*,4,-34,-4,i,26,
CC(C)(C)NC(=O)CN1C(=O)[C@@H](Cc2c[nH]c3ccccc23)N=C(c2ccccc2)c2ccccc21,nt,nt,3,nt,nt,nt,
COc1ccc(-n2nnnc2C(c2cccc3ccccc23)N2CCC3(CC2)C(=O)NCN3c2ccccc2)cc1 (configuration not stated),nt,-8,7,nt,nt,-10,
O=C1C2CC=CCC2C(=O)N1SC(Cl)(Cl)Cl (configuration not stated),nt,35*,15,nt,nt,nt,
C/C=C(\C)C(=O)OC1C(C)=C2C(C1OC(=O)CCCCC)C(C)(OC(C)=O)CC(OC(=O)CCC)C1(O)C2OC(=O)C1(C)O (configuration not stated),8*,nt,nt,-1,i,nt,
O=[N+]([O-])c1ccc(N2CCNCC2)cc1N1CCCCC1,i,-9,3,2,i,6,
CC(C)(C)n1nnnc1C1CN=C(c2ccccc2)c2ccccc2N1 (configuration not stated),nt,nt,-3,nt,nt,nt,
CN1OC[C@@H]2CN[C@H](c3ccc(Br)cc3)C[C@@H]21,nt,-1,9,nt,nt,16,
CCCCn1c(NS(=O)(=O)c2ccccc2)c(C(=O)OCC)c2nc3ccccc3nc21,i,-13,30,6,i,-7,
O=c1[nH]c(=O)n(CCC2=CCCCC2)c(O)c1C=NC1CCN(Cc2ccccc2)CC1,i,2,52*,0,i,-12,
Cc1cc(NCCN)nc2ccccc12,11*,-5,-2,-1,i,-24,
CCC(C)c1cnc(CC(C)C)c(=O)n1O (configuration not stated),nt,-1,-7,nt,nt,-12,
O=C(CCc1ccccc1)N1Cc2cc(N3CCCCC3)ccc2-n2nncc2C1,nt,-6,13,nt,nt,-9,
CN[C@H]1C[C@H]2O[C@@](C)([C@H]1OC)n1c3ccccc3c3c4c(c5c6ccccc6n2c5c31)C(=O)NC4,i,nt,nt,3,-5.3*,nt,
C[C@H]1O[C@@H](OC2CC[C@]3(C=O)[C@H]4CC[C@]5(C)[C@@H](C6=CC(=O)OC6)CC[C@]5(O)[C@@H]4CC[C@]3(O)C2)CC2OC(C)(C)OC21 (some centres not stated),i,34*,75*,-3,i,-12,
O=c1c2ccccc2[nH]c(=S)n1-c1ccc(Br)cc1,i,-4,14,36*,i,-20,NR2E3 ag confirm-1=-7;PPARg-NCOR2 ag=-4
COc1ccc(Cc2cn(C)c(N)n2)cc1,nt,nt,-5,nt,nt,nt,
CCOC(=O)CC[C@@H]1CC[C@]2(CCCN(Cc3ccncc3)C2)O1,nt,nt,13,nt,nt,nt,
Oc1ccc2c3c1OC1c4[nH]c5ccccc5c4C[C@@]4(O)C(C2)N(CC2CC2)CC[C@]314 (some centres not stated),nt,-2,1,nt,nt,-11,
c1ccc(Cn2nnnc2C2CN=C(c3ccccc3)c3ccccc3N2)cc1 (configuration not stated),nt,nt,0,nt,nt,nt,
CC12CCC(O)CC1CCC1C2CCC2(C)C(C(=O)CO)CCC12 (configuration not stated),nt,2,19,nt,nt,11,
SMILES,CHT PAM,GalR3 antagonist,NR2F2 inh,NR2E3 ag-1,CHT inh,NR2E3 ag-2,others
CN1CN(c2ccccc2)C2(CCN(CCCSc3ccccc3NC(=O)/C=C/c3ccccc3)CC2)C1=O,nt,-5,39*,nt,nt,-3,
CCNc1cc(N2CCNCC2)ccc1[N+](=O)[O-],7.3*,nt,nt,2,i,nt,
CC(C)C[C@@H]1COc2cccc(N3CCN(C)CC3)c2S(=O)(=O)N1,nt,-4,-14,nt,nt,-4,
Cn1ncnc2c(=O)n(C)c(=O)nc1-2,i,nt,nt,32*,i,104*,NR2E3 ag confirm-1=36*;PPARg-NCOR2 ag=66*;NR2E3 ag confirm-2=98*;VP16 counter=97*
N#CCC[C@@H]1CC[C@]2(CCCN(Cc3ccncc3)C2)O1,nt,nt,15,nt,nt,nt,
C=C(C)CN1CC[C@]23c4c5ccc(O)c4O[C@H]2c2[nH]c4ccccc4c2C[C@@]3(O)C1C5,i,nt,nt,0,-5.3*,nt,
CCCCn1c(NC(=O)c2ccc(Br)o2)c(C(=O)OCC)c2nc3ccccc3nc21,i,-7,17,30*,i,-9,
COc1ccc(CNCCc2cccc(F)c2)c2ccccc12,i,nt,nt,nt,-7.2*,nt,
C[C@H]1[C@H](OC(=O)CCC(=O)NCc2ccc(C(=O)O)cc2)O[C@@H]2O[C@@]3(C)CC[C@H]4[C@H](C)CC[C@@H]1C24OO3,i,nt,nt,-2,i,93*,
CN1C(=O)COc2c(C(=O)NC3CN4CCC3CC4)cc(Cl)cc21 (configuration not stated),8.9*,nt,nt,1,i,nt,
O=[N+]([O-])c1ccc(N2CCNCC2)cc1NC1CC1,6.4*,nt,nt,0,i,nt,
O=[N+]([O-])c1ccc(N2CCOCC2)c2cccnc12,i,-2,-16,-2,i,-9,
